# Screening results: PubChem, Broad Institute
# N-glyco inh: blocks N-linked glycosylation in D54 reporter cells. D54 ERlucT glycosylation luciferase reporter, 24 h; percent of 100 nM tunicamycin response. reporter increase, % at 12.5 µM. actives 0.23% (n = 360,000). AID 588692;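 active means mean luciferase reporter signal, scaled so untreated is 0 and the glycosylation-blocking control 100, at or above a set limit in every replicate; inconclusive means mean reaches the limit but not every replicate does; inactive means mean below the limit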;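 further: luciferase carries N-glycosylation sites so blocking glycosylation raises the light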
# NSD2 HMT inh: NSD2 (human) methyltransferase inhibition | actives 0.54% (n = 310,000) | NSD2 peptide methylation, AlphaScreen, 120 min | inhibition, % at 12.5 µM; in the data active means inhibition above about 50%
# RAD52 inh: inhibitors of human RAD52 DNA annealing; actives 0.46% (n = 360,000); inhibition, % at 18.7 µM; AID 651710; P43351; recombinant RAD52 DNA annealing, FRET fluorescence;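 active means every replicate showing at least 50% inhibition; inconclusive means mean inhibition at least 50% but not in every replicate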
# Target sequence (P43351 whole entry, looked up): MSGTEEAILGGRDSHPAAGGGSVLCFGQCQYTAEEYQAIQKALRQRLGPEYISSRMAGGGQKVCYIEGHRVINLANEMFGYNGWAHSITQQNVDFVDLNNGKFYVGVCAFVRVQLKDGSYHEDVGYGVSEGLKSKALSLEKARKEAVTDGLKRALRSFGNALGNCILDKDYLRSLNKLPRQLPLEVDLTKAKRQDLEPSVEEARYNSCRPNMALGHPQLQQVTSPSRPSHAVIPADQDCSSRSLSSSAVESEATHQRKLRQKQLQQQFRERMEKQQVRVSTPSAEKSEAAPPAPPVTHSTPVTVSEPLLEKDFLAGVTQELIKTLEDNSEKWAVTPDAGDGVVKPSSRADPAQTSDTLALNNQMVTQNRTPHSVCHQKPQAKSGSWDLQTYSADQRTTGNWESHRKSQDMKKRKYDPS
# FN deposition inh: fibronectin deposition inhibition; AH1F fibroblasts, Alexa488-fibronectin deposition fluorescence, overnight; inhibition, % at 12.6 µM; actives 0.086% (n = 350,000);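 active means mean inhibition across replicates of 30% or more, regardless of how many single replicates reach that level; inconclusive means mean under 30% yet at least half of replicates reach 30%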
#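 Assay system: AH1F fibroblasts / Quantity: 10000 cells per well / Medium: DMEM plus 2% serum, read in PBS / Reagent: labelled fibronectin 24 nM / Dosing: single dose, pinned / Times: 1 h cell attachment, overnight exposure to compound and label / Signal: fluorescence, ex 485 nm, em 525 nm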
# AF4-AF9 inh: inhibitors of human MLL-AF4/AF9 interaction | actives 0.47% (n = 350,000) | inhibition, % at 10 µM | AlphaScreen, biotin-AF4 peptide binding to FLAG-AF9;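 active means every replicate reaching a set inhibition limit, whatever the replicate mean, cut at about 25% in these data; inconclusive means mean inhibition reaches that limit but some replicates miss it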
# RAD54 branch: inhibitors of human RAD54 branch migration | RAD54 Holliday junction branch migration, FAM/BHQ fluorescence | inhibition, % at 10.4 µM | Q92698 | actives 0.14% (n = 360,000) | AID 602329;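 active means mean normalized replicate activity at least 40 and at least half of replicates scoring 40 or more; inconclusive means only one of the two criteria met; inactive means mean below 40 and under half of replicates reaching 40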;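 further: inhibitors cause a drop in the FAM fluorescence signal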
# DNA binding: DNA binding artifact in Rad54 counter-screen. actives 8% (n = 460). AID 651673. Acridine orange-DNA displacement, fluorescence polarization, 20 min. shares compounds with RAD54 branch. AC50, µM (doses to about 35 µM);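 active means signal drop giving an AC50 within twice the top valid tested concentration of each sample, actives reach about 35 µM in these data; inactive means activity opposite to expected, plus the rest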;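 further: polarization loss reports compound binding to salmon sperm DNA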
# RAD52 DNA ctr: counter-screen for RAD52 inhibitors: DNA binding compounds; Salmon sperm DNA/acridine orange FP displacement; AC50, µM; actives 8% (n = 1,000); shares compounds with RAD52 inh; AID 652128;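 active means fitted half-maximal concentration for signal loss at or below twice the highest dose tested, in every separate run, actives reach about 64 µM in these data; inconclusive means runs disagree, or flat partial signal loss, or poor fit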
# Numbers stand for hits; – = inactive; ? = inconclusive; · = no result given; ! = not confirmed by another sample. Hits are enriched below; roughly 1.2% of the tested compounds scored in any of these assays.
SMILES,N-glyco inh,NSD2 HMT inh,RAD52 inh,FN deposition inh,AF4-AF9 inh,RAD54 branch,DNA binding,RAD52 DNA ctr
CCN1CCN(c2cc(C)c3cc(NC(=S)NCCCN4CCc5ccccc5C4)ccc3n2)CC1,–,–,106,–,?,98,–,–
CCCN1CCN(CCCNC(=S)Nc2ccc3nc(N4CCN(CC)CC4)cc(C)c3c2)CC1,–,·,99,–,–,110,–,–
CN(C)CCCNc1nc2cc(-c3ccccc3)sc2c(=O)n1C,–,–,54,–,–,?,–,–
COc1cccc(-c2cc3nc(NCCN4CCCC4)n(C)c(=O)c3s2)c1,–,–,89,–,–,70,–,–
C/C=C/c1ccc2c(c1)O[C@@H](CN(C)Cc1ccc(C(=O)O)cc1)[C@@H](C)CN([C@H](C)CO)S2(=O)=O,·,·,–,·,–,–,·,·
CCCN(CCC)CCCNC(=O)c1cc2c(-c3ccc(OC)c(OC)c3)nn(C)c2s1,–,–,90,–,–,104,–,–
Clc1ccc(CN2CCN(N=Cc3c4ccccc4cc4ccccc34)CC2)cc1,·,–,·,·,·,·,·,·
CCCNC(=O)N1C[C@H](O)COC[C@H]2O[C@H](CC(=O)N3CCCCC3)CC[C@@H]21,·,·,–,–,–,–,·,·
CN1CCN(c2nc(-c3cccnc3)nc3ccccc23)CC1,–,–,–,·,–,57,–,·
CCN(CC)CC(O)c1ccc2ccc3ccc(O)cc3c2c1 (centres undefined),–,–,72,–,–,68,–,–
Cc1ccc(S(=O)(=O)Nc2ccc(O)c3cccnc23)cc1,–,–,–,–,–,–,·,·
O=C(CC1CC1)Nc1ccc2c(c1)[C@H]1C[C@H](CC(=O)N3CCCCC3)O[C@@H](CO)[C@H]1O2,·,·,–,–,–,–,·,·
COc1ccc(Br)cc1C(=O)Nc1ccc(C(=O)NCC(C)C)cc1,–,–,–,–,–,–,·,·
COc1ccc(CN(C)C[C@@H]2Oc3ccc(NC(=O)Nc4c(C)noc4C)cc3CC(=O)N([C@H](C)CO)C[C@@H]2C)cc1,·,·,–,–,–,·,·,·
Cc1cc2oc3cc(NCCC4CCCN4C)ccc3c(=O)c2cc1C (centres undefined),–,·,–,–,–,69,–,·
COc1ccc2nc(-c3ccc(N)cc3)[nH]c2c1,–,–,·,–,·,77,–,·
Cc1ccc(C(O)c2ncc(-c3ccccc3C)[nH]2)cc1F (centres undefined),–,–,–,–,–,–,·,·
CN(C)CCNc1ncnc2sc(-c3ccccc3)cc12,–,–,59,–,–,67,–,–
CN1CCN(c2nc(-c3ccccn3)nc3ccccc23)CC1,–,–,·,–,·,?,–,·
CN(C)CCCNc1cc(-c2ccccc2)nc2cc(-c3cccc(F)c3)nn12,–,–,67,–,–,90,–,–
CN(C)CCCN1C(=O)c2cccc3cccc(c23)C1=O,116,–,58,–,–,102,–,–
O=c1ccc2ccccc2c2ccccc12,–,–,–,–,–,·,·,·
COc1ccccc1S(=O)(=O)N[C@@H]1CC[C@H](CCNC(=O)C2CCC2)O[C@@H]1CO,·,·,–,·,–,–,·,·
CN1CCN(c2ccc(NC(=O)c3sc4ccccc4c3Cl)cc2)CC1,–,–,–,–,–,–,·,·
CCOC(=O)c1cnc2c(C)cccc2c1NCCCN1CCOCC1,–,–,–,–,–,95,–,·
SMILES,N-glyco inh,NSD2 HMT inh,RAD52 inh,FN deposition inh,AF4-AF9 inh,RAD54 branch,DNA binding,RAD52 DNA ctr
CC(=O)Nc1ccc(S(=O)(=O)Nc2ccc(N3CCOCC3)cc2)cc1,–,–,·,·,·,–,·,·
Cc1ccc(-c2nc(NCCCN(C)C)c3ccccc3n2)cc1,?,·,84,–,–,83,–,–
NC(=O)CC(NC(=O)Cc1cccc2ccccc12)c1ccc(N2CCC(N3CCCC3)CC2)c([N+](=O)[O-])c1 (centres undefined),–,·,–,–,·,–,·,·
COc1ccccc1S(=O)(=O)N1C[C@@H]2N[C@H](C1)C2c1ccc(-c2ccccc2)cc1 (some centres undefined),·,·,–,–,–,·,·,·
COc1ccccc1Nc1nc(NCCCN(C)C)nc(N)c1[N+](=O)[O-],–,–,95,–,–,77,–,–
OC(CN1CCCCC1)Cn1c2ccc(Cl)cc2c2cc(Cl)ccc21 (centres undefined),–,–,59,–,–,55,–,–
COc1ccc(N(CC(=O)NCc2ccco2)S(=O)(=O)c2ccc(C)cc2)cc1OC,–,–,–,–,–,–,·,·
COCC(=O)Nc1ccc2c(c1)[C@@H]1C[C@@H](CC(=O)NCc3ccc(OC)cc3)O[C@H](CO)[C@@H]1O2,·,·,–,–,–,–,·,·
C[C@H](CO)N1C[C@H](C)[C@H](CN(C)C(=O)CCCN(C)C)OCCCC[C@H](C)Oc2ccc(NC(=O)Nc3ccc(F)cc3)cc2C1=O,·,·,–,·,–,–,·,·
Cc1cccc(S(=O)(=O)N2C[C@@H](O)COC[C@H]3O[C@@H](CC(=O)NCc4ccncn4)CC[C@@H]32)c1,·,·,–,–,–,–,·,·
COc1ccc(-c2nn(C)c3sc(C(=O)NCCN(C)C)cc23)cc1OC,–,–,101,–,–,97,–,–
C[C@H]1CN([C@@H](C)CO)C(=O)c2cc(C3=CCCC3)cnc2O[C@H]1CN(C)C,·,·,–,–,–,–,·,·
COc1ccc2nc(C)cc(Nc3ccc(C)cc3)c2c1,–,–,–,–,–,57,–,·
C[C@@H]1CN([C@H](C)CO)S(=O)(=O)c2ccc(C#Cc3cccnc3)cc2O[C@H]1CN(C)C(=O)CN(C)C,·,·,–,–,–,–,·,·
Cn1c(NCCN2CCCC2)nc2cc(-c3ccccc3)sc2c1=O,–,–,52,·,–,?,–,–
CO[C@H]1CN(C)C(=O)c2cc(NC(=O)Nc3ccccc3)ccc2OC[C@H](C)N(C(=O)CN(C)C)C[C@@H]1C,·,·,–,–,–,–,·,·
CCN1CCN(c2nc(N)c([N+](=O)[O-])c(Nc3cccc(C)c3)n2)CC1,–,–,–,–,?,?,–,·
CN(C)CCCNc1nc2cc(-c3ccc(F)cc3)sc2c(=O)n1C,–,–,71,–,–,70,–,–
CCN(CC)Cc1cc(Nc2ccnc3cc(Cl)ccc23)ccc1O,–,·,88!,–,–,75!,–,–
CCOc1ccc(Nc2c3ccccc3nc3ccccc23)cc1,64,·,85,–,37,106,27µM,–
O=C(NCCC1=CCCCC1)C1CCN(c2nc3ccccc3o2)CC1,–,–,·,·,·,–,·,·
O=C(C[C@H]1C=C[C@@H](NS(=O)(=O)c2ccc(F)cc2)[C@H](CO)O1)NCc1ccccc1F,·,·,–,·,–,·,·,·
C[C@@H]1CCCCO[C@H](CN(C)S(=O)(=O)c2cn(C)cn2)[C@@H](C)CN([C@H](C)CO)C(=O)c2cc(NC(=O)Nc3ccc(C(F)(F)F)cc3)ccc2O1,·,·,·,·,·,–,·,·
